This note sets out measurements from ChEMBL document CHEMBL1157108, “Rapid structural identification of cytotoxic bufadienolide sulfates in toad venom from Bufo melanosticus by LC-DAD-MS(n) and LC-SPE-NMR” (J Nat Prod, 2010).

One experiment relates to MCF7. Briefly: Growth inhibition of human MCF7 cells after 72 hrs by MTT assay. The format is functional, cell-based. Particulars: MCF7, 72 h. Summed up: (§1)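 Cells seeded at 10 000 to 40 000 cells/mL (cell-type dependent) and allowed 24 h to plate, then grown 72 h with or without compound. Culture in RPMI with 10% heat-inactivated FCS, 4 mM glutamine, gentamicin and penicillin-streptomycin. Living cells reduce MTT to formazan, read at 570 nm against a 630 nm reference. IC50 reported as mean ± SD.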
On the technique in general: Tetrazolium assays rely on reduction of a dye to a coloured formazan, in cell work by metabolically active cells.

The test system of the next experiment is A549. Nature of the experiment: Growth inhibition of human A549 cells after 72 hrs by MTT assay. As to conditions: A549, 72 h. Type of experiment: functional, cell-based. In short, it runs like this:
as §1

Experiment [1] can be described thus: Growth inhibition of human Hs683 cells after 72 hrs by MTT assay. The format is functional, cell-based. As to conditions: Hs 683, 72 h. In short, it runs like this: as §1
The nature of experiment [2]: Growth inhibition of human U373 cells after 72 hrs by MTT assay. The format is functional, cell-based, U-373MG ATCC. Particulars: U373 MG. Summed up: as §1
In a further experiment the test system is B16-F10. Briefly: Growth inhibition of mouse B16F10 cells after 72 hrs by MTT assay. The format is functional, cell-based. Particulars: B16-F10, 72 h. In short, it runs like this:
as §1

Another experiment deals with CT26. Briefly: Growth inhibition of mouse CT26 cells after 72 hrs by MTT assay. Type of experiment: functional, cell-based. As to conditions: CT26, 72 h. Summed up: as §1

pIC50: −log10 of the molar value. Some results are limits rather than exact numbers.

Regarding `C[C@]12CC[C@H]3[C@@H](CC[C@@H]4C[C@@H](OS(=O)(=O)O)CC[C@@]43CO)[C@@]1(O)CC[C@@H]2c1ccc(=O)oc1`, the pIC50 in the experiment on MCF7 was 6.82; in the experiment on A549 it was 8.30; in experiment [1], 7.09; in experiment [2], 7.92; in the experiment with B16-F10, less than 5.00; with CT26, less than 5.00.

Consider `C[C@]12CC[C@H](OS(=O)(=O)O)C[C@@]1(O)CC[C@@H]1[C@@H]2CC[C@]2(C)[C@@H](c3ccc(=O)oc3)CC[C@]12O`, for which the pIC50 was 5.80 with MCF7; 7.44 in the experiment with A549; 8.15 in experiment [1]; 7.29 in experiment [2]; less than 5.00 with B16-F10; less than 5.00 in the experiment with CT26.

With `C[C@]12CC[C@H]3[C@@H](CC[C@]4(O)C[C@@H](OS(=O)(=O)O)CC[C@]34C=O)[C@@]1(O)CC[C@@H]2c1ccc(=O)oc1`, the pIC50 with MCF7 is 6.29; with A549, 7.35; in experiment [1], 7.01; in experiment [2] it was 6.40; in the experiment on B16-F10, less than 5.00; in the experiment on CT26, less than 5.00.

Consider `CC(=O)O[C@H]1C[C@]2(O)[C@@H]3CC[C@@H]4C[C@@H](O)CC[C@]4(C)[C@H]3[C@H](O)C(=O)[C@]2(C)[C@H]1c1ccc(=O)oc1`, for which the pIC50 with MCF7 was 5.65; in the experiment with A549 it was 5.87; in experiment [1], 6.34; in experiment [2], 6.06; with B16-F10, less than 5.00; in the experiment on CT26, less than 5.00.

On to `C[C@]12CC[C@H]3[C@@H](CC[C@]4(O)C[C@@H](OS(=O)(=O)O)CC[C@]34CO)[C@@]1(O)CC[C@@H]2c1ccc(=O)oc1`, for which the pIC50 was 6.92 in the experiment with MCF7; 7.10 in the experiment with A549; 7.30 in experiment [1]; 6.49 in experiment [2]; less than 5.00 in the experiment with B16-F10; less than 5.00 in the experiment with CT26.

Turning to `C[C@]12CC[C@H](OS(=O)(=O)O)C[C@H]1CC[C@@H]1[C@@H]2CC[C@]2(C)[C@@H](c3ccc(=O)oc3)[C@@H](O)C[C@]12O`, the pIC50 in the experiment with MCF7 was 5.48; in the experiment on A549, 6.33; in experiment [1], 6.75; in experiment [2] it was 6.28; in the experiment with B16-F10 it was less than 5.00; in the experiment on CT26, less than 5.00.

As for `C[C@@H]1O[C@@H](O[C@H]2CC[C@]3(C=O)[C@H]4CC[C@]5(C)[C@@H](c6ccc(=O)oc6)CC[C@]5(O)[C@@H]4CC[C@]3(O)C2)[C@H](O)[C@H](O)[C@H]1O[C@@H]1O[C@H](CO)[C@@H](O)[C@H](O)[C@H]1O` [HELLEBRIN], the pIC50 in the experiment on MCF7 was 7.09; with A549, 7.80; in experiment [1], 8.15; in experiment [2] it was 7.31; in the experiment with B16-F10, less than 5.00; in the experiment on CT26 it was less than 5.00.

As usually defined, the pIC50 is the negative decadic logarithm of the IC50, by convention in mol/L. Read a high pIC50 as a small IC50.
